In ChEMBL document CHEMBL1764988, “Synthesis of 2-(substituted phenyl)-3,5,5-trimethylmorpholine analogues and their effects on monoamine uptake, nicotinic acetylcholine receptor function, and behavioral effects of nicotine” (J Med Chem, 2011):
pIC50: −log10 of the molar value.

Columns and labels:
[1] = organism: Mus musculus; test: Antinociceptive activity in ICR mouse assessed as inhibition of nicotine-induced response by tail flick test; format: functional
Method in brief: (§1)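 Male ICR mice (20–25 g) were used to test blockade of acute nicotine effects (tail-flick, hot-plate, locomotor activity, body temperature). At least four doses of test compound were given, with at least eight mice per dose group. Results were expressed as AD50 (mg/kg) with confidence limits, or as % effect at the highest dose tested.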

[2] = organism: Mus musculus; test: Antinociceptive activity in ICR mouse assessed as inhibition of nicotine-induced response by hotplate test; format: functional; method in brief: as §1
[3] = organism: Mus musculus; test: Effect on behavioral activity in ICR mouse assessed as inhibition of nicotine-induced locomotory response; format: functional; method in brief: as §1
[4] = organism: Mus musculus; test: Effect on body temperature in ICR mouse assessed as inhibition of nicotine-induced hypothermic response; format: functional; method in brief: as §1
[5] = molecular target: Sodium-dependent dopamine transporter (Homo sapiens, UniProt Q01959); test: Inhibition of human DAT in HEK293 cells assessed as inhibition of [3H]dopamine uptake; format: cell-based
Method in brief: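 [3H]DA, [3H]NE or [3H]5HT uptake was measured by the corresponding human transporter stably expressed in HEK-293 cells. Values are mean ± standard error of three independent experiments, each run in triplicate.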

[6] = molecular target: Nicotinic acetylcholine receptor alpha-1/beta-1 (Homo sapiens, UniProt P02708+P11230); test: Antagonist activity at human alpha1beta1 nAChR in HEK293 cells assessed as inhibition of carbamylcholine-induced radiolabeled Rb ion efflux; format: functional, cell-based
Method in brief: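 86Rb+ efflux from human nAChR subtypes naturally or heterologously expressed in human cell lines. Cells were stimulated with a subtype-specific EC80–EC90 concentration of the full agonist carbamylcholine, alone or with test ligand (log molar series). Specific efflux was expressed as percent of control. IC50 values are means from three independent experiments; SEM is given as a multiplication/division factor.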

Chain of Nicotinic acetylcholine receptor alpha-1/beta-1 (P02708 whole entry): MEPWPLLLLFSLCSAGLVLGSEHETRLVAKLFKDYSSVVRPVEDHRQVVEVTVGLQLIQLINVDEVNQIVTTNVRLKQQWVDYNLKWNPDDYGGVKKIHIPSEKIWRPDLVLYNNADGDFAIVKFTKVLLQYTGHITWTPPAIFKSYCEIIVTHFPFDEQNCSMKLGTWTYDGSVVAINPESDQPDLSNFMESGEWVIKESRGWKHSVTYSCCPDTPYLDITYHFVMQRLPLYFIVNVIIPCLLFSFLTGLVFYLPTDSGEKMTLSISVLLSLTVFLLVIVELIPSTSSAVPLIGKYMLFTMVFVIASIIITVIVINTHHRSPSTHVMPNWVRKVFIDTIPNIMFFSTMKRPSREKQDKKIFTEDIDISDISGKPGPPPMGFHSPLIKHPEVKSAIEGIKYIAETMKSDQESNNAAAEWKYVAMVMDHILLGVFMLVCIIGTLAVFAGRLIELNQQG
Chain of Nicotinic acetylcholine receptor alpha-1/beta-1 (P11230 whole entry): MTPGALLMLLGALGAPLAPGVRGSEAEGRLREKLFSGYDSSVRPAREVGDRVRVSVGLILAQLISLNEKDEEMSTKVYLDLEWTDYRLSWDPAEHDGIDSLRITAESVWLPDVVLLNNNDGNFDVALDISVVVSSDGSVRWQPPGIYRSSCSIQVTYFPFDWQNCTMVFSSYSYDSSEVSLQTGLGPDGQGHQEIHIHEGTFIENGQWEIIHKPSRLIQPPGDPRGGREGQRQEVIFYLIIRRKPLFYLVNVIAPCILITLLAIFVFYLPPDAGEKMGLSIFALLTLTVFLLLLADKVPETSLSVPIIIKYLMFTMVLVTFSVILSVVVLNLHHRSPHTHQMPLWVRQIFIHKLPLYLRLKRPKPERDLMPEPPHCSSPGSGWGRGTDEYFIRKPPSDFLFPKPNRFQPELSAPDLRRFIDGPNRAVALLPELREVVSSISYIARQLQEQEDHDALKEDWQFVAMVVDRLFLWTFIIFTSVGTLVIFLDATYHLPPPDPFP
Chain of Sodium-dependent dopamine transporter (Q01959 whole entry): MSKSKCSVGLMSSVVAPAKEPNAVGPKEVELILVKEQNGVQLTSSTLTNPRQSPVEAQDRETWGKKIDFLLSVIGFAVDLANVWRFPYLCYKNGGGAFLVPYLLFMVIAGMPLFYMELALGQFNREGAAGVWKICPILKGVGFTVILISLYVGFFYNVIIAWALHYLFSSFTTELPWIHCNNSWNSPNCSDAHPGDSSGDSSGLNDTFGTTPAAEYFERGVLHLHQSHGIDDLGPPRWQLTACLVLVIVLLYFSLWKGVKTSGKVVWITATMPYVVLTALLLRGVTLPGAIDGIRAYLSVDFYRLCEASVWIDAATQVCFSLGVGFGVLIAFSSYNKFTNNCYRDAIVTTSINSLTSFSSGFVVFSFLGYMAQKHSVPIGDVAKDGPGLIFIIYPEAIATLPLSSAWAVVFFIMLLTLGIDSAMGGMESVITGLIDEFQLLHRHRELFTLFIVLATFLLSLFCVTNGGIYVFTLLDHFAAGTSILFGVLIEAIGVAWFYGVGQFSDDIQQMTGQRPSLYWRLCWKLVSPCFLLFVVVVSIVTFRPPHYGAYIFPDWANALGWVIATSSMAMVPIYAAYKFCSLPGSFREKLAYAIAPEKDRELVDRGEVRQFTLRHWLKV

Row | SMILES | AD50 [1] [mg/kg] | AD50 [2] [mg/kg] | AD50 [3] [mg/kg] | AD50 [4] [mg/kg] | pIC50 [5] | pIC50 [6]
1 | C[C@@H]1N(C)C(C)(C)CO[C@@]1(O)c1cccc(Cl)c1 | 0.13 | >20 | 3.8 | >20 | 6.64 | 4.68
2 | C[C@H]1NC(C)(C)CO[C@]1(O)c1cccc(Cl)c1 | 1.26 | 3.9 | >20 | >20 |  | 
3 | C[C@@H]1NC(C)(C)CO[C@@]1(O)c1cccc(Br)c1 | 0.006 | >20 | 2.1 | >20 | 7.36 | 5.14
4 | CCC[C@@H]1NC(C)(C)CO[C@@]1(O)c1cccc(Cl)c1 | 0.017 | >20 | 0.49 | >20 |  | 
